The record followed here is ChEMBL document CHEMBL2321657, “In vitro efficiency of 9-(N-cinnamoylbutyl)aminoacridines against blood- and liver-stage malaria parasites” (Bioorg Med Chem Lett, 2013).

One series has as its system Plasmodium falciparum. Description: Antiplasmodial activity against ring stage of CQ-resistant Plasmodium falciparum W2 after 48 hrs by flow cytometric analysis. It is filed as functional, organism-based. As to conditions: W2, 48 h. A general note: A flow cytometer gives signals particle by particle.
A further series deals with Huh-7. Description: Cytotoxicity against human HuH7 cells up to 5 uM after 48 hrs by cell confluence analysis. It is filed as cell-based. As to conditions: huh-7, 48 h.
Series [1] relates to Plasmodium berghei. Description: Antiplasmodial activity against liver stage of Plasmodium berghei expressing GFP-Luc infected in HuH7 cells incubated at 1 hr prior to infection followed by compound replenisment at 24 hrs post-infection measured after 48 hrs by Alamar blue assay. Type of series: functional, organism-based. As to conditions: Huh-7, in the assay text read “luciferase bioluminescence assay” for “Alamar blue assay”. The method, boiled down: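 Huh7 human hepatoma cells infected with firefly luciferase-expressing P. berghei sporozoites in the presence of compound. Liver-stage infection load read as bioluminescence of cell lysates 48 h after infection. Primaquine included as the liver-stage reference.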
A general note: Alamar Blue is a resazurin reagent that responds to reducing activity.

The subject of series [2] is Plasmodium berghei. The series is described as follows: Ratio of primaquine IC50 to compound IC50 for liver stage of Plasmodium berghei. It is filed as functional.

A word on the IC50: it is the concentration that inhibits the measured activity by half. Low values mean greater potency in that assay, high ones weaker potency in that assay.

In turn, `O=C(/C=C/c1cccc([N+](=O)[O-])c1)NCCCCNc1c2ccccc2nc2ccccc12` displayed an IC50 in the series on Plasmodium falciparum of 142 nM. Same read-out and setting: under `Cc1ccc(/C=C/C(=O)NCCCCNc2c3ccccc3nc3ccccc23)cc1` stands 225 nM. As to `O=C(/C=C/c1ccc(F)cc1)NCCCCNc1c2ccccc2nc2ccccc12`, the Activity entry in the series on Huh-7 is recorded as “Non-toxic”. In addition, in the series with Plasmodium falciparum, inhibition was half-maximal at 145 nM (IC50). In the series on Plasmodium falciparum, `O=C(/C=C/c1ccccc1)NCCCCNc1c2ccccc2nc2ccccc12` registered an IC50 of 892 nM. This counts as sub-micromolar.

In the series with Plasmodium falciparum, `CC(C)c1ccc(/C=C/C(=O)NCCCCNc2c3ccccc3nc3ccccc23)cc1` yielded an IC50 of 126 nM. This IC50 is about 7.1-fold lower than that of the compound before. `CCN(CC)CCCC(C)Nc1ccnc2cc(Cl)ccc12` (stereo not drawn) [CHLOROQUINE] came in with an IC50 with Plasmodium berghei [1] of more than 15000 nM. Consider `O=C(/C=C/c1cccc(F)c1)NCCCCNc1c2ccccc2nc2ccccc12`, for which, in the series on Plasmodium falciparum, the IC50 was found to be 345 nM. As for `COc1ccc(/C=C/C(=O)NCCCCNc2c3ccccc3nc3ccccc23)cc1`, the “Ratio IC50” value in the series on Plasmodium berghei [2] is reported as 3. The half-inhibitory concentration (IC50) was determined as 3200 nM with Plasmodium berghei [1] and 138 nM in the series on Plasmodium falciparum. Further, in the series with Huh-7, the Activity entry is listed as “Non-toxic”. In turn, `COc1cc(NC(C)CCCN)c2ncccc2c1` (stereo not drawn) [PRIMAQUINE] registered a concentration for half-maximal inhibition (IC50) in the series on Plasmodium berghei [1] of 8000 nM.
